Results on 19 molecules are retold here after ChEMBL document CHEMBL1158519, “Syntheses and antibacterial activity studies of new oxazolidinones from nitroso Diels-Alder chemistry” (2010).

Common to all, as to assay type: functional
Conditions in all cases: read-out: DIZ

The test system of one assay is Micrococcus luteus. In words: Antimicrobial activity against Micrococcus luteus ATCC 10240 at 2 mM after overnight incubation by agar diffusion method. The gist of the method:
(§1)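 Agar diffusion: 9 mm wells cut in Standard I Nutrient Agar or Mueller Hinton II agar, each loaded with 50 µl of a 2.0 mM compound solution in 1:9 DMSO:MeOH. Ciprofloxacin was run as control at 5 µg/mL in H2O. Plates were incubated at 37 °C for 24 h, and the inhibition zone diameter was read in mm. Zones were flagged as partially clear, unclear with colonies, or faint.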
In general terms: In agar diffusion tests the substance spreads into inoculated agar from a disc or well.

The test system of assay [1] is Pseudomonas aeruginosa. Briefly: Antimicrobial activity against wild type Pseudomonas aeruginosa K799 at 2 mM after overnight incubation by agar diffusion method. The gist of the method: as §1
Assay [2] deals with Staphylococcus aureus. Briefly: Antimicrobial activity against wild type Staphylococcus aureus SG 511 at 2 mM after overnight incubation by agar diffusion method. The gist of the method:
as §1

The test system of assay [3] is Enterococcus faecalis. In words: Antimicrobial activity against Enterococcus faecalis ATCC 49532 at 2 mM after overnight incubation by agar diffusion method. In a few lines: as §1
A further assay concerns Mycolicibacterium vaccae. Briefly: Antimicrobial activity against Mycobacterium vaccae IMET 10670 at 2 mM after overnight incubation by agar diffusion method. The gist of the method:
as §1

Assay [4] concerns Escherichia coli. Briefly: Antimicrobial activity against Escherichia coli ATCC 25922 at 2 mM after overnight incubation by agar diffusion method. In a few lines:
as §1

Assay [5] relates to Pseudomonas aeruginosa. Briefly: Antimicrobial activity against Pseudomonas aeruginosa K799/61 mutant at 2 mM after overnight incubation by agar diffusion method. The gist of the method: (§2)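 Agar well diffusion: 50 µl of a 2.0 mM solution in 1:9 DMSO:MeOH placed in 9 mm wells cut in nutrient agar or Mueller Hinton II agar; plates incubated 37 °C for 24 h, then inhibition zone diameter measured in mm. Zones scored as clear, partially clear, unclear (many colonies inside) or faint. Ciprofloxacin positive control at 5 µg/mL in water.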

Another assay relates to Bacillus subtilis. Briefly: Antimicrobial activity against Bacillus subtilis ATCC 6633 at 2 mM after overnight incubation by agar diffusion method. The gist of the method:
as §1

For assay [6], the system named is Escherichia coli. In words: Antimicrobial activity against Escherichia coli X580 at 2 mM after overnight incubation by agar diffusion method.
For assay [7], the system named is Staphylococcus aureus. Briefly: Antimicrobial activity against methicillin-resistant Staphylococcus aureus 143/93 at 2 mM after overnight incubation by agar diffusion method. The gist of the method: as §2
For assay [8], the system named is Enterococcus faecalis. In words: Antimicrobial activity against vancomycin-resistant Enterococcus faecalis 1528 at 2 mM after overnight incubation by agar diffusion method. In a few lines:
as §2

`O=C1O[C@@H](COC(=O)N2OC3C=CC2C3)CN1c1ccc(N2CC[S+]([O-])CC2)c(F)c1` (stereo not given in full): the zone of inhibition at 2000 µM with Micrococcus luteus is 22 mm; with Pseudomonas aeruginosa [1] it was 0 mm; in the assay with Staphylococcus aureus [2], 18 mm; in the assay with Enterococcus faecalis [3], 19 mm; in the assay on Mycolicibacterium vaccae it was 35 mm; with Escherichia coli [4], 0 mm. The zone of inhibition at 2000 µM in the assay on Pseudomonas aeruginosa [5] is 11 mm; in the assay on Bacillus subtilis it was 21 mm.

For the molecule `O=C(NO)OC[C@H]1CN(c2ccc(N3CCSCC3)c(F)c2)C(=O)O1`, the zone of inhibition at 2000 µM in the assay on Micrococcus luteus came out at 33 mm; with Pseudomonas aeruginosa [1], 0 mm; in the assay with Staphylococcus aureus [2], 16 mm; with Enterococcus faecalis [3], 16 mm; in the assay on Escherichia coli [4] it was 0 mm; in the assay with Escherichia coli [6] it was 20 mm. Moreover, the zone of inhibition at 2000 µM with Pseudomonas aeruginosa [5] is 0 mm; in the assay with Bacillus subtilis it was 16 mm.

Consider `O=C(NO)OC[C@H]1CN(c2ccc(N3CCOCC3)c(F)c2)C(=O)O1`, for which the zone of inhibition at 2000 µM in the assay on Micrococcus luteus came to 37 mm; in the assay on Pseudomonas aeruginosa [1], 0 mm; with Staphylococcus aureus [2] it was 18 mm; in the assay on Enterococcus faecalis [3] it was 22 mm; with Escherichia coli [4] it was 12 mm; in the assay with Escherichia coli [6] it was 0 mm. Moreover, the zone of inhibition at 2000 µM in the assay with Pseudomonas aeruginosa [5] is 0 mm; in the assay with Bacillus subtilis, 23 mm.

As for `CC(C)(C)OC(=O)N1CCN(c2ccc(N3C[C@H](CO)OC3=O)cc2F)CC1`, the zone of inhibition at 2000 µM with Micrococcus luteus came to 34.5 mm; in the assay on Pseudomonas aeruginosa [1], 0 mm; in the assay on Staphylococcus aureus [2] it was 24 mm; with Enterococcus faecalis [3], 21 mm; in the assay with Escherichia coli [4], 0 mm; in the assay on Pseudomonas aeruginosa [5] it was 10 mm. For the same molecule, the zone of inhibition at 2000 µM with Bacillus subtilis came to 23 mm.

For `O=C1O[C@@H](CO)CN1c1ccc(N2CCOCC2)c(F)c1`, the zone of inhibition at 2000 µM with Micrococcus luteus was found to be 38 mm; with Pseudomonas aeruginosa [1] it was 0 mm; in the assay with Staphylococcus aureus [2], 23 mm; with Enterococcus faecalis [3] it was 21 mm; in the assay with Mycolicibacterium vaccae it was 43 mm; with Escherichia coli [4], 0 mm. Also, the zone of inhibition at 2000 µM was determined as 11 mm with Pseudomonas aeruginosa [5] and 26 mm in the assay with Bacillus subtilis.

Take `O=C1O[C@@H](CO)CN1c1ccc(N2CCSCC2)c(F)c1`: the zone of inhibition at 2000 µM in the assay on Micrococcus luteus turned out to be 41 mm; with Pseudomonas aeruginosa [1], 0 mm; with Staphylococcus aureus [2] it was 24 mm; in the assay on Enterococcus faecalis [3], 21.5 mm; with Mycolicibacterium vaccae, 43 mm; in the assay with Escherichia coli [4], 0 mm. Also, the results for the zone of inhibition at 2000 µM in the assay with Pseudomonas aeruginosa [5] and with Bacillus subtilis were 11 mm and 26 mm, respectively.

With `O=C(N[C@H]1C=C[C@@H](O)C1)OC[C@H]1CN(c2ccc(N3CCOCC3)c(F)c2)C(=O)O1`, the zone of inhibition at 2000 µM is 15 mm in the assay on Staphylococcus aureus [2]; 18 mm with Mycolicibacterium vaccae; 0 mm with Pseudomonas aeruginosa [5]; 14 mm in the assay on Staphylococcus aureus [7]; 14 mm with Bacillus subtilis; 12 mm in the assay with Enterococcus faecalis [8].

In the case of `O=C(N[C@H]1C=C[C@@H](O)CC1)OC[C@H]1CN(c2ccc(N3CCOCC3)c(F)c2)C(=O)O1`, the zone of inhibition at 2000 µM with Staphylococcus aureus [2] turned out to be 14 mm; in the assay with Mycolicibacterium vaccae it was 0 mm; in the assay with Pseudomonas aeruginosa [5], 0 mm; with Staphylococcus aureus [7], 14 mm; with Bacillus subtilis it was 13 mm; with Enterococcus faecalis [8], 12 mm.

In the case of `O=C(N[C@H]1C=C[C@@H](O)CC1)OC[C@H]1CN(c2ccc(N3CCSCC3)c(F)c2)C(=O)O1`, the zone of inhibition at 2000 µM worked out at 14 mm in the assay on Micrococcus luteus; 0 mm in the assay on Pseudomonas aeruginosa [1]; 0 mm in the assay with Staphylococcus aureus [2]; 12 mm in the assay with Enterococcus faecalis [3]; 0 mm with Mycolicibacterium vaccae; 0 mm in the assay with Escherichia coli [4]. Moreover, the results for the zone of inhibition at 2000 µM in the assay with Pseudomonas aeruginosa [5] and in the assay on Bacillus subtilis were 10 mm and 12 mm, respectively.

Regarding `O=C1O[C@@H](COC(=O)N2OC3C=CC2C3)CN1c1ccc(N2CCOCC2)c(F)c1` (stereo not given in full), the zone of inhibition at 2000 µM with Staphylococcus aureus [2] is 15 mm; in the assay with Mycolicibacterium vaccae, 30 mm; with Pseudomonas aeruginosa [5], 0 mm; in the assay with Staphylococcus aureus [7] it was 25 mm; with Bacillus subtilis, 17 mm; with Enterococcus faecalis [8], 19 mm.

Take `O=C1O[C@@H](COC(=O)N2OC3C=CC2CC3)CN1c1ccc(N2CC[S+]([O-])CC2)c(F)c1` (stereo not given in full): the zone of inhibition at 2000 µM turned out to be 15 mm in the assay with Micrococcus luteus; 0 mm with Pseudomonas aeruginosa [1]; 15 mm in the assay on Staphylococcus aureus [2]; 17 mm in the assay with Enterococcus faecalis [3]; 18 mm in the assay on Mycolicibacterium vaccae; 0 mm in the assay with Escherichia coli [4]. The zone of inhibition at 2000 µM in the assay on Pseudomonas aeruginosa [5] came to 10 mm; with Bacillus subtilis, 17 mm.

In the case of `CC(C)(C)OC(=O)N1CCN(c2ccc(N3C[C@H](COC(=O)N[C@H]4C=C[C@@H](O)C4)OC3=O)cc2F)CC1`, the zone of inhibition at 2000 µM was found to be 12 mm in the assay on Micrococcus luteus; 0 mm in the assay with Pseudomonas aeruginosa [1]; 14 mm with Staphylococcus aureus [2]; 12.5 mm with Enterococcus faecalis [3]; 12 mm with Mycolicibacterium vaccae; 0 mm with Escherichia coli [4]. For the same molecule, the zone of inhibition at 2000 µM is 10 mm with Pseudomonas aeruginosa [5] and 13 mm with Bacillus subtilis.

In the case of `O=C(N[C@H]1C=C[C@@H](O)C1)OC[C@H]1CN(c2ccc(N3CCSCC3)c(F)c2)C(=O)O1`, the zone of inhibition at 2000 µM with Micrococcus luteus was 15 mm; in the assay with Pseudomonas aeruginosa [1], 0 mm; in the assay with Staphylococcus aureus [2], 12.5 mm; in the assay on Enterococcus faecalis [3] it was 12.5 mm; in the assay with Mycolicibacterium vaccae, 18 mm; with Escherichia coli [4], 0 mm. Further, the zone of inhibition at 2000 µM in the assay on Pseudomonas aeruginosa [5] came to 10 mm; with Bacillus subtilis, 14 mm.

Turning to `CC(=O)OC[C@H]1CN(c2ccc(N3CCOCC3)c(F)c2)C(=O)O1`, the zone of inhibition at 2000 µM in the assay with Micrococcus luteus turned out to be 38 mm; in the assay with Pseudomonas aeruginosa [1] it was 0 mm; with Staphylococcus aureus [2], 26 mm; in the assay with Enterococcus faecalis [3] it was 24 mm; in the assay with Mycolicibacterium vaccae, 43 mm; with Escherichia coli [4], 0 mm. Moreover, the zone of inhibition at 2000 µM with Pseudomonas aeruginosa [5] turned out to be 17 mm; with Bacillus subtilis, 26.5 mm.

Regarding `CC(C)(C)OC(=O)N1CCN(c2ccc(N3C[C@H](COC(=O)N4OC5C=CC4C5)OC3=O)cc2F)CC1` (stereo not given in full), the zone of inhibition at 2000 µM with Micrococcus luteus came out at 16 mm; in the assay on Pseudomonas aeruginosa [1], 14 mm; with Staphylococcus aureus [2], 13 mm; in the assay on Enterococcus faecalis [3], 19 mm; in the assay with Mycolicibacterium vaccae, 19 mm; with Escherichia coli [4], 0 mm. Also, the zone of inhibition at 2000 µM in the assay with Pseudomonas aeruginosa [5] is 0 mm; with Staphylococcus aureus [7] it was 19 mm; in the assay on Bacillus subtilis it was 12 mm; in the assay with Enterococcus faecalis [8], 16 mm.

`CC(C)(C)OC(=O)N1CCN(c2ccc(N3C[C@H](COC(=O)N4OC5C=CC4CC5)OC3=O)cc2F)CC1` (stereo not given in full): the zone of inhibition at 2000 µM with Staphylococcus aureus [2] is 16 mm; in the assay with Mycolicibacterium vaccae, 13 mm; in the assay on Pseudomonas aeruginosa [5], 0 mm; in the assay with Staphylococcus aureus [7], 14 mm; in the assay with Bacillus subtilis, 18 mm; in the assay on Enterococcus faecalis [8], 12 mm.

Regarding `O=C1O[C@@H](COC(=O)N2OC3C=CC2CC3)CN1c1ccc(N2CCOCC2)c(F)c1` (stereo not given in full), the zone of inhibition at 2000 µM was 16 mm in the assay with Staphylococcus aureus [2]; 15 mm in the assay on Mycolicibacterium vaccae; 0 mm in the assay on Pseudomonas aeruginosa [5]; 18 mm with Staphylococcus aureus [7]; 19 mm in the assay on Bacillus subtilis; 16 mm in the assay on Enterococcus faecalis [8].

`CC(C)(C)OC(=O)N1CCN(c2ccc(N3C[C@H](COC(=O)N[C@H]4C=C[C@@H](O)CC4)OC3=O)cc2F)CC1`: the zone of inhibition at 2000 µM in the assay with Micrococcus luteus worked out at 0 mm; in the assay with Pseudomonas aeruginosa [1] it was 0 mm; with Staphylococcus aureus [2], 0 mm; in the assay on Enterococcus faecalis [3], 12 mm; in the assay on Mycolicibacterium vaccae it was 0 mm; in the assay on Escherichia coli [4], 0 mm. Also, the zone of inhibition at 2000 µM in the assay with Pseudomonas aeruginosa [5] turned out to be 12 mm; in the assay with Bacillus subtilis it was 0 mm.

Consider `O=C(O)c1cn(C2CC2)c2cc(N3CCNCC3)c(F)cc2c1=O` [CIPROFLOXACIN], for which the zone of inhibition at 2000 µM with Micrococcus luteus turned out to be 0 mm; with Pseudomonas aeruginosa [1], 35 mm; in the assay with Staphylococcus aureus [2] it was 24 mm; in the assay with Enterococcus faecalis [3], 13 mm; in the assay on Mycolicibacterium vaccae it was 19 mm; in the assay with Escherichia coli [4] it was 31 mm. In addition, the zone of inhibition at 2000 µM in the assay on Pseudomonas aeruginosa [5] was found to be 39 mm; with Staphylococcus aureus [7], 0 mm; in the assay on Bacillus subtilis, 29.5 mm; in the assay with Enterococcus faecalis [8], 15 mm.
